# Tests used:
# Human alphaherpesvirus 1 [1] = assay: Antiviral activity against 5 MOI Herpes simplex viruses 1 infected in vero cells after 24 hrs by viral plaque number reduction assay; assay type: functional, organism-based; details: Human alphaherpesvirus 1, Vero
# Outline: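 Vero cells in 6-well plates infected with HSV-1 at MOI 5 for 1 h at 37 °C, then treated with test compounds. After 24 h infected cells lysed, supernatant harvested and titred by plaque assay. IC50 = concentration inhibiting 50% of plaque formation versus untreated controls. Acyclovir positive control. Triplicate independent experiments.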
# Human alphaherpesvirus 1 [2] = assay: Antiviral activity against Herpes simplex viruses 1 infected in vero cells assessed as inhibition of viral replication at 50 uM after 72 hrs by XTT assay; assay type: functional; details: Human alphaherpesvirus 1, Vero
# Outline: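 Vero monolayers (10⁴ cells/well) infected with HSV-1 at 100 CCID50/well for 1 h. Inoculum removed, cells washed, medium with 50 µM compound added; acyclovir 50 µM as control. After 72 h XTT/PMS added to measure protection from virus-induced cytopathic effect. Means of triplicate experiments.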
# [3] = Selectivity index, ratio of CC50 for african green monkey vero cells to IC50 for Herpes simplex viruses 1; assay type: functional
# Outline: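 Selectivity index computed as CC50 (XTT assay in Vero cells, 72 h) divided by IC50 (plaque number reduction against HSV-1 in Vero cells).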
# [4] = Cytotoxicity against african green monkey Vero cells after 72 hrs by XTT assay; assay type: cell-based; details: chlorocebus sabaeus
# Outline: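 Vero cells (10⁴ cells/well; DMEM, 5% FBS, 37 °C, 5% CO2) exposed to a range of compound concentrations for 72 h. XTT (2.5 mg/mL final) added with PMS 32 µg/mL, 4 h incubation, absorbance read at 492 nm with 620 nm reference. CC50 obtained by linear regression of dose-response curves; acyclovir included.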
Compound,IC50 (Human alphaherpesvirus 1 [1]) [µM],inhibition at 50 µM (Human alphaherpesvirus 1 [2]) [%],Ratio CC50/IC50 [3],CC50 at 72 h [4] [µM]
Cc1c(C(=O)NNS(=O)(=O)c2ccccc2)nnn1Nc1ccccc1,19,79,80,1510
Cc1ccc(S(=O)(=O)NNC(=O)c2nnn(Nc3ccccc3)c2C)cc1,–,37,–,–
COc1ccc(S(=O)(=O)NNC(=O)c2nnn(Nc3ccccc3)c2C)cc1,–,54,–,–
Cc1ccc(S(=O)(=O)NNC(=O)c2nnn(Nc3ccc(F)cc3)c2C)cc1,1.3,88,974,1270
Cc1c(C(=O)NNS(=O)(=O)c2ccccc2)nnn1Nc1ccc(Cl)cc1,–,57,–,–
Cc1c(C(=O)NNS(=O)(=O)c2ccccc2)nnn1Nc1ccc(Br)cc1,–,31,–,–
Cc1ccc(S(=O)(=O)NNC(=O)c2nnn(Nc3ccc(Br)cc3)c2C)cc1,–,69,–,–
COc1ccc(S(=O)(=O)NNC(=O)c2nnn(Nc3ccc(Br)cc3)c2C)cc1,37,77,26,971
Cc1c(C(=O)NNS(=O)(=O)c2ccccc2)nnn1Nc1cc(Cl)ccc1Cl,1.26,71,932,1170
Nc1nc2c(ncn2COCCO)c(=O)[nH]1 [ACYCLOVIR],0.99,95,869,860

# Source: ChEMBL document CHEMBL1681787, “Synthesis and anti-HSV-1 activity of new 1,2,3-triazole derivatives” (Bioorg Med Chem, 2011)
